Our source for the IC50 and selectivity ratio values is ChEMBL document CHEMBL5634209, “Computational design, synthesis, and assessment of 3-(4-(4-(1,3,4-oxadiazol-2-yl)-1H-imidazol-2-yl)phenyl)-1,2,4-oxadiazole derivatives as effective epidermal growth factor receptor inhibitors: a prospective strategy for anticancer therapy” (RSC Med Chem, 2024).

pIC50: −log10 of the molar value.

One data set has as its system PC-3. Description: Antiproliferative activity against human PC-3 cells assessed as reduction in cell viability measured after 48 hrs by MTT assay. It counts as functional, cell-based. The note with it: PC-3, 48 h. In a few lines:
(§1)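 Cells were grown at 37 °C in 5% CO2 in medium with 10% FBS: RPMI-1640 for A549, DU-145 and HepG2, and DMEM/F12 for PC-3. They were seeded at 5×10^3/well. At 70–80% confluence they were exposed to a concentration range diluted from a 60 mM DMSO stock for 48 h at 37 °C, with 0.1% DMSO as vehicle. MTT 5 mg/mL stock was added for 4 h, formazan dissolved in DMSO, A570 read, and % inhibition calculated against control. IC50 was taken from the concentration series.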
Background: Tetrazolium dyes change colour on reduction, which living cells bring about.
Consider `COc1cc(OC)cc(-c2nc(-c3ccc(-c4nc(-c5nnc(-c6ccncc6)o5)c[nH]4)cc3)no2)c1`, for which the pIC50 was 6.01.
Regarding `Brc1ccc(-c2nc(-c3ccc(-c4nc(-c5nnc(-c6ccncc6)o5)c[nH]4)cc3)no2)cc1`, the pIC50 is 5.46.
On the same count and under the same terms, with `CN(C)c1ccc(-c2nc(-c3ccc(-c4nc(-c5nnc(-c6ccncc6)o5)c[nH]4)cc3)no2)cc1` the figure was 5.66; with `O=[N+]([O-])c1ccc(-c2nc(-c3ccc(-c4nc(-c5nnc(-c6ccncc6)o5)c[nH]4)cc3)no2)cc1`, 5.65.

The test system of a further data set is A549. In words: Antiproliferative activity against human A549 cells assessed as reduction in cell viability measured after 48 hrs by MTT assay. It counts as functional, cell-based. The note with it: A549, 48 h. In a few lines: as §1
With `COc1cc(OC)cc(-c2nc(-c3ccc(-c4nc(-c5nnc(-c6ccncc6)o5)c[nH]4)cc3)no2)c1`, the pIC50 was 6.07.
Consider `N#Cc1ccc(-c2nc(-c3ccc(-c4nc(-c5nnc(-c6ccncc6)o5)c[nH]4)cc3)no2)cc1`, for which the pIC50 is 5.09.
Regarding `Brc1ccc(-c2nc(-c3ccc(-c4nc(-c5nnc(-c6ccncc6)o5)c[nH]4)cc3)no2)cc1`, the pIC50 is 5.57.
For the compound `CN(C)c1ccc(-c2nc(-c3ccc(-c4nc(-c5nnc(-c6ccncc6)o5)c[nH]4)cc3)no2)cc1`, the pIC50 is 5.70.

The next data set concerns HepG2. In words: Antiproliferative activity against human HepG2 cells assessed as reduction in cell viability measured after 48 hrs by MTT assay. It counts as functional, cell-based. The note with it: HepG2, 48 h. In a few lines: as §1
With `COc1cc(OC)cc(-c2nc(-c3ccc(-c4nc(-c5nnc(-c6ccncc6)o5)c[nH]4)cc3)no2)c1`, the negative logarithm of the IC50 (pIC50) was 6.56.
Still for that read-out and setting: then `N#Cc1ccc(-c2nc(-c3ccc(-c4nc(-c5nnc(-c6ccncc6)o5)c[nH]4)cc3)no2)cc1`, with 5.16; and `Brc1ccc(-c2nc(-c3ccc(-c4nc(-c5nnc(-c6ccncc6)o5)c[nH]4)cc3)no2)cc1`, with 5.42; and `CN(C)c1ccc(-c2nc(-c3ccc(-c4nc(-c5nnc(-c6ccncc6)o5)c[nH]4)cc3)no2)cc1`, with 5.75.
`O=[N+]([O-])c1ccc(-c2nc(-c3ccc(-c4nc(-c5nnc(-c6ccncc6)o5)c[nH]4)cc3)no2)cc1`: the pIC50 is 5.27.

The subject of a further data set is DU-145. Description: Antiproliferative activity against human DU-145 cells assessed as reduction in cell viability measured after 48 hrs by MTT assay. Particulars: DU-145, 48 h. It counts as functional, cell-based. In a few lines:
as §1
On to `COc1cc(OC)cc(-c2nc(-c3ccc(-c4nc(-c5nnc(-c6ccncc6)o5)c[nH]4)cc3)no2)c1`, for which the pIC50 is 6.06.
Turning to `Brc1ccc(-c2nc(-c3ccc(-c4nc(-c5nnc(-c6ccncc6)o5)c[nH]4)cc3)no2)cc1`, the pIC50 was 5.37.
Still for that read-out and setting: then `CN(C)c1ccc(-c2nc(-c3ccc(-c4nc(-c5nnc(-c6ccncc6)o5)c[nH]4)cc3)no2)cc1`, with 5.60; and `O=[N+]([O-])c1ccc(-c2nc(-c3ccc(-c4nc(-c5nnc(-c6ccncc6)o5)c[nH]4)cc3)no2)cc1`, with 5.42.

Test system in the next data set: not listed separately
Description: Cytotoxicity against African green monkey Vero cells assessed as reduction in cell viability measured after 48 hrs by MTT assay. The class given is toxicity, cell-based. The note with it: African green monkey (Chlorocebus sabaeus).
`COc1cc(OC)cc(-c2nc(-c3ccc(-c4nc(-c5nnc(-c6ccncc6)o5)c[nH]4)cc3)no2)c1`: the IC50 at 48 h was above 15000 nM.
In the case of `N#Cc1ccc(-c2nc(-c3ccc(-c4nc(-c5nnc(-c6ccncc6)o5)c[nH]4)cc3)no2)cc1`, the IC50 at 48 h was above 23000 nM.
In the case of `Brc1ccc(-c2nc(-c3ccc(-c4nc(-c5nnc(-c6ccncc6)o5)c[nH]4)cc3)no2)cc1`, the IC50 at 48 h was above 20000 nM.
Take `CN(C)c1ccc(-c2nc(-c3ccc(-c4nc(-c5nnc(-c6ccncc6)o5)c[nH]4)cc3)no2)cc1`: the IC50 at 48 h was above 16000 nM.
`O=[N+]([O-])c1ccc(-c2nc(-c3ccc(-c4nc(-c5nnc(-c6ccncc6)o5)c[nH]4)cc3)no2)cc1`: the IC50 at 48 h was above 24000 nM.

Test system in another data set: not listed separately
Description: Selectivity index, ratio of IC50 for cytotoxicity against African green monkey Vero cells to IC50 for antiproliferative activity against human PC-3 cells. It counts as toxicity, cell-based. Particulars: Vero cells versus PC-3 cells, read-out: Ratio IC50.
Consider `COc1cc(OC)cc(-c2nc(-c3ccc(-c4nc(-c5nnc(-c6ccncc6)o5)c[nH]4)cc3)no2)c1`, for which the selectivity ratio was 15.3.
For the compound `Brc1ccc(-c2nc(-c3ccc(-c4nc(-c5nnc(-c6ccncc6)o5)c[nH]4)cc3)no2)cc1`, the selectivity ratio amounted to 5.34.
In the case of `CN(C)c1ccc(-c2nc(-c3ccc(-c4nc(-c5nnc(-c6ccncc6)o5)c[nH]4)cc3)no2)cc1`, the selectivity ratio is 7.3.
For the compound `O=[N+]([O-])c1ccc(-c2nc(-c3ccc(-c4nc(-c5nnc(-c6ccncc6)o5)c[nH]4)cc3)no2)cc1`, the selectivity ratio was 8.96.

Test system in a further data set: not listed separately
Description: Selectivity index, ratio of IC50 for cytotoxicity against African green monkey Vero cells to IC50 for antiproliferative activity against human A549 cells. The class given is toxicity, cell-based. The note with it: Vero cells versus A549 cells, read-out: Ratio IC50.
For the compound `COc1cc(OC)cc(-c2nc(-c3ccc(-c4nc(-c5nnc(-c6ccncc6)o5)c[nH]4)cc3)no2)c1`, the selectivity ratio was 17.4.
Same read-out and setting: with `N#Cc1ccc(-c2nc(-c3ccc(-c4nc(-c5nnc(-c6ccncc6)o5)c[nH]4)cc3)no2)cc1` the figure was 2.8; with `Brc1ccc(-c2nc(-c3ccc(-c4nc(-c5nnc(-c6ccncc6)o5)c[nH]4)cc3)no2)cc1`, 7.46; with `CN(C)c1ccc(-c2nc(-c3ccc(-c4nc(-c5nnc(-c6ccncc6)o5)c[nH]4)cc3)no2)cc1`, 8.08.

Test system in the next data set: not listed separately
In words: Selectivity index, ratio of IC50 for cytotoxicity against African green monkey Vero cells to IC50 for antiproliferative activity against human HepG2 cells. The class given is toxicity, cell-based. Particulars: Vero cells versus HepG2 cells, read-out: Ratio IC50.
For the compound `COc1cc(OC)cc(-c2nc(-c3ccc(-c4nc(-c5nnc(-c6ccncc6)o5)c[nH]4)cc3)no2)c1`, the selectivity ratio was 54.9.
Consider `N#Cc1ccc(-c2nc(-c3ccc(-c4nc(-c5nnc(-c6ccncc6)o5)c[nH]4)cc3)no2)cc1`, for which the selectivity ratio is 3.29.
As for `Brc1ccc(-c2nc(-c3ccc(-c4nc(-c5nnc(-c6ccncc6)o5)c[nH]4)cc3)no2)cc1`, the selectivity ratio was 5.31.
As for `CN(C)c1ccc(-c2nc(-c3ccc(-c4nc(-c5nnc(-c6ccncc6)o5)c[nH]4)cc3)no2)cc1`, the selectivity ratio came to 9.03.
On the same count and under the same terms, then `O=[N+]([O-])c1ccc(-c2nc(-c3ccc(-c4nc(-c5nnc(-c6ccncc6)o5)c[nH]4)cc3)no2)cc1`, with 4.5.

Test system in the next data set: not listed separately
In words: Selectivity index, ratio of IC50 for cytotoxicity against African green monkey Vero cells to IC50 for antiproliferative activity against human DU-145 cells. It counts as toxicity, cell-based. The note with it: Vero cells versus DU-145 cells, read-out: Ratio IC50.
With `COc1cc(OC)cc(-c2nc(-c3ccc(-c4nc(-c5nnc(-c6ccncc6)o5)c[nH]4)cc3)no2)c1`, the selectivity ratio turned out to be 17.
On to `Brc1ccc(-c2nc(-c3ccc(-c4nc(-c5nnc(-c6ccncc6)o5)c[nH]4)cc3)no2)cc1`, for which the selectivity ratio stood at 4.7.
With `CN(C)c1ccc(-c2nc(-c3ccc(-c4nc(-c5nnc(-c6ccncc6)o5)c[nH]4)cc3)no2)cc1`, the selectivity ratio is 6.42.
As to `O=[N+]([O-])c1ccc(-c2nc(-c3ccc(-c4nc(-c5nnc(-c6ccncc6)o5)c[nH]4)cc3)no2)cc1`, the selectivity ratio came to 6.29.

The target in a further data set is Epidermal growth factor receptor (Homo sapiens, UniProt P00533). Description: Inhibition of wild type EGFR (unknown origin) incubated for 40 mins by Kinase Glo Max reagent based luminescence analysis.
Chain of Epidermal growth factor receptor (Homo sapiens, UniProt P00533) (P00533 whole entry): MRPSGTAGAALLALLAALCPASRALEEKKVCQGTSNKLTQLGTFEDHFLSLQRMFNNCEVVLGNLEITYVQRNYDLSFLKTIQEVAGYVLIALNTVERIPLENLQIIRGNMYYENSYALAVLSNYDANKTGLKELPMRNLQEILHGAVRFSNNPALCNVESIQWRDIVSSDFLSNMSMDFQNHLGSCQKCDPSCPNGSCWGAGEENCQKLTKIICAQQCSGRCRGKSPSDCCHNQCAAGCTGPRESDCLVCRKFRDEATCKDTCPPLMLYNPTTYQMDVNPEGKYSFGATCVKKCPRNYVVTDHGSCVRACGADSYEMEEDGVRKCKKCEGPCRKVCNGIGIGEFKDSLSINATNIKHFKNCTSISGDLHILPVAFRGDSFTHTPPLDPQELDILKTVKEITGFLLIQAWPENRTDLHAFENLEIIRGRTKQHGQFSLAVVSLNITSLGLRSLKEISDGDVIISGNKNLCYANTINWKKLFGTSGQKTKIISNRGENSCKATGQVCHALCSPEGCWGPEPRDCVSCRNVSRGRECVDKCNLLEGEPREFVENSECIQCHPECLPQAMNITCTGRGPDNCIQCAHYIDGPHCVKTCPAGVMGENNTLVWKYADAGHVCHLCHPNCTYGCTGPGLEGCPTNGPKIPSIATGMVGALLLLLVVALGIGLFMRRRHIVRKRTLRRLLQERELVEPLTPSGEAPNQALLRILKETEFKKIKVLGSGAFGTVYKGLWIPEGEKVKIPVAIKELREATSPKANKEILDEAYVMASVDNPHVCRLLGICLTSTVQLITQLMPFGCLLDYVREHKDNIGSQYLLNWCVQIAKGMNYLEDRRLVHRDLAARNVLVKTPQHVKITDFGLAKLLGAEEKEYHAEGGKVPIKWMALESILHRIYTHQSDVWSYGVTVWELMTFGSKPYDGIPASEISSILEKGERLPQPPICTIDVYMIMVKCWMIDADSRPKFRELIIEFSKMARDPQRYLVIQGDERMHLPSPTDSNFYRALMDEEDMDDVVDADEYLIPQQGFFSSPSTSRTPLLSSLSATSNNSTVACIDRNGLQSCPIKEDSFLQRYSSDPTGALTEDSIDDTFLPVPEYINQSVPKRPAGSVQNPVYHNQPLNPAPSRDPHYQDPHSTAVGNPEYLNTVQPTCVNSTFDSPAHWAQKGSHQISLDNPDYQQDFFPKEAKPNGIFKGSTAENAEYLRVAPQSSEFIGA
Settings: not given
In general terms: Kinase-Glo reads ATP consumption through a luciferase reaction.
In the case of `COc1cc(OC)cc(-c2nc(-c3ccc(-c4nc(-c5nnc(-c6ccncc6)o5)c[nH]4)cc3)no2)c1`, the pIC50 was 6.66.

A further data set deals with Epidermal growth factor receptor (Homo sapiens, UniProt P00533, T790M). In words: Inhibition of EGFR T790M mutant (unknown origin) incubated for 40 mins by Kinase Glo Max reagent based luminescence analysis.
Chain of Epidermal growth factor receptor (Homo sapiens, UniProt P00533, T790M) (P00533 25-1210 T790M limits assumed): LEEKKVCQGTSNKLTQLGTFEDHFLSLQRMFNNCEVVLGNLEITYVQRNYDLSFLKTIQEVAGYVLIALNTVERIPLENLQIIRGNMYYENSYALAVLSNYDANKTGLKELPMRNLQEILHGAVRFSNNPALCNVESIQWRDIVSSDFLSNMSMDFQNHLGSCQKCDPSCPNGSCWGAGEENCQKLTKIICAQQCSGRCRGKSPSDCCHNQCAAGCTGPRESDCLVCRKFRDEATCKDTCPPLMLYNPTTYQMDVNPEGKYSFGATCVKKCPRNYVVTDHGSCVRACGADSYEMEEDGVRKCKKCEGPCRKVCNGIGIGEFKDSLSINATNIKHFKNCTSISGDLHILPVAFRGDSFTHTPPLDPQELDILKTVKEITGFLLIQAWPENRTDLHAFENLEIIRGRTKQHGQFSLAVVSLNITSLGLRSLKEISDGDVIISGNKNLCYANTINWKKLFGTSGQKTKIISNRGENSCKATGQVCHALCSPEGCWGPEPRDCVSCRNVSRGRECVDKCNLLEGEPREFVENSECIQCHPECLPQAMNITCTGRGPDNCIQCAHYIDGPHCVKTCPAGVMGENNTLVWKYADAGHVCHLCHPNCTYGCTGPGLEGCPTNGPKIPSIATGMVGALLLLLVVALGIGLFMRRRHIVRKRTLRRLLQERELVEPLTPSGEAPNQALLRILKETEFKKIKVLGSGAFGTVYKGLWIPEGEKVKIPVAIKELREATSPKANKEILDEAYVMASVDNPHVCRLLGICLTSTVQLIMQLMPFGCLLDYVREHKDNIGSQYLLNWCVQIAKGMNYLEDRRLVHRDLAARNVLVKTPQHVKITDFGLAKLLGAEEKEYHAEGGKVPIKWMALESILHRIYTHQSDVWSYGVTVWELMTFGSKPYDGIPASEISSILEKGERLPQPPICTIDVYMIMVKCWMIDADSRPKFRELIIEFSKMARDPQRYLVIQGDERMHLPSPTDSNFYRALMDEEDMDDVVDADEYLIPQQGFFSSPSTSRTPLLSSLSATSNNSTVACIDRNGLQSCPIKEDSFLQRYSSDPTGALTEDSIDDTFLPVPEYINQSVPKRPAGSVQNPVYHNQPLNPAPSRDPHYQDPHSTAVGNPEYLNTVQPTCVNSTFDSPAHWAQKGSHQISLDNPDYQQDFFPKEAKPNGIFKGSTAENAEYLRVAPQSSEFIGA
Settings: not given
Consider `COc1cc(OC)cc(-c2nc(-c3ccc(-c4nc(-c5nnc(-c6ccncc6)o5)c[nH]4)cc3)no2)c1`, for which the pIC50 was 5.91.

By pIC50 is commonly meant −log10 of the IC50, conventionally taken in molar units. By IC50 is commonly meant the concentration that inhibits the measured activity by half.
